# Measurements as given in ChEMBL document CHEMBL1240502, “Therapeutic effects of cantharidin analogues without bridging ether oxygen on human hepatocellular carcinoma cells” (Eur J Med Chem, 2010).
# Activity calls are given as the source filed them. No cut-off for these calls is given here.
# Columns and labels:
# [1] = tested on: SK-HEP1; test: Cytotoxicity against human SKHEP1 cells after 48 hrs by MTT assay; type: functional, cell-based; conditions: SK-HEP1, 48 h
# Method in brief: (§1)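 Cells seeded in 24-well plates at 1 × 10⁵ cells/well, allowed 12 h, then exposed to test chemical or vehicle for 48 h, in triplicate. Medium replaced with MTT in PBS (pH 7.4) for 4 h at 37 °C; formazan dissolved in DMSO and read at 540 nm. Viability = (test − background)/(control − background) × 100.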
# [2] = tested on: HepG2; test: Cytotoxicity against human HepG2 cells after 48 hrs by MTT assay; type: functional, cell-based; conditions: HepG2, 48 h; method in brief: as §1
# [3] = tested on: Hepatocyte; test: Cytotoxicity against rat hepatocyte cells after 48 hrs by MTT assay; type: cell-based; method in brief: as §1
# [4] = Cytotoxicity against rat hepatocyte cells assessed as survival at 200 uM after 48 hrs by MTT assay; type: cell-based; conditions: rat hepatocytes, read-out: Activity; method in brief: as §1
# [5] = tested on: HepG2; test: Cytotoxicity against human HepG2 cells at 50 uM after 48 hrs by MTT assay; type: functional, cell-based; method in brief: as §1
# [6] = tested on: SK-HEP1; test: Cytotoxicity against human SKHEP1 cells at 50 uM after 48 hrs by MTT assay; type: functional, cell-based; method in brief: as §1
# [7] = tested on: Hepatocyte; test: Cytotoxicity against rat hepatocyte cells at 50 uM after 48 hrs by MTT assay; type: cell-based; conditions: hepatocytes; method in brief: as §1
SMILES,IC50 [1],IC50 [2],IC50 [3],"viability at 48 h, 200 µM [4]",Activity [5],Activity [6],Activity [7]
O=C1C2C(C(=O)N1c1nc3ccccc3s1)[C@H]1C=C[C@@H]2CC1 (stereo partly drawn),> 200 µM,> 200 µM,> 200 µM,–,–,–,–
O=C1OC(=O)c2cc(Oc3ccc4c(c3)C(=O)OC4=O)ccc21,199 µM,121 µM,> 200 µM,80%,Active,Active,Non-toxic
Cc1cnc(/N=C2\OC(=O)C3C2[C@@H]2C=C[C@H]3CC2)s1 (stereo partly drawn),> 200 µM,92 µM,> 200 µM,80%,Active,Active,Non-toxic
Cc1ccc2c(c1)C(=O)N(c1nc3ccccc3s1)C2=O,> 200 µM,> 200 µM,> 200 µM,–,–,–,–
O=C1OC(=O)[C@H]2[C@@H]1[C@H]1C=C[C@@H]2C1,151 µM,62 µM,> 200 µM,80%,Active,Active,Non-toxic
C[C@@]12C(=O)OC(=O)[C@]1(C)[C@H]1CC[C@@H]2O1 [CANTHARIDIN],34 µM,11 µM,21 µM,–,–,–,–
O=C1C2C(C(=O)N1c1nccs1)[C@H]1C=C[C@@H]2CC1 (stereo partly drawn),> 200 µM,> 200 µM,> 200 µM,–,–,–,–
O=C1c2ccccc2C(=O)N1c1nccs1,> 200 µM,> 200 µM,> 200 µM,–,–,–,–
O=C1OC(=O)C2C3CCC(O3)C12 (stereo not drawn) [DEMETHYL-CANTHARIDIN],126 µM,74 µM,75 µM,–,–,–,–
Cc1cnc(N2C(=O)c3ccccc3C2=O)s1,> 200 µM,> 200 µM,> 200 µM,–,–,–,–
Cc1cnc(N2C(=O)C3C(C2=O)[C@H]2C=C[C@@H]3CC2)s1 (stereo partly drawn),> 200 µM,> 200 µM,> 200 µM,–,–,–,–
Cc1ccc2c(c1)C(=O)N(c1nccs1)C2=O,> 200 µM,> 200 µM,> 200 µM,–,–,–,–
